From ChEMBL document CHEMBL1146509, “Periconicins, two new fusicoccane diterpenes produced by an endophytic fungus Periconia sp. with antibacterial activity” (2004)
Converted amounts (≈) assume the structure as drawn.

Tests used:
[1] = tested on: Micrococcus luteus; experiment: Antibacterial activity against Micrococcus luteus IFO 12708 after 24 hrs by twofold microtiter broth dilution method; format: functional
How it was run: (§1)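 Two-fold serial dilutions in DMSO added to standard methods (SM) broth in 96-well plates, final 0.5% DMSO; wells inoculated from overnight culture at 10^5 CFU/mL; incubated 37 °C for 24 h; MIC taken as lowest concentration with no visible growth. Strains from ATCC or Institute for Fermentation, Osaka stock collections.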

[2] = tested on: Salmonella typhimurium; experiment: Antibacterial activity against Salmonella typhimurium ATCC 14028 after 24 hrs by twofold microtiter broth dilution method; format: functional, Salmonella enterica subsp. enterica serovar Typhimurium; how it was run: as §1
[3] = tested on: Escherichia coli; experiment: Antibacterial activity against Escherichia coli ATCC 25922 after 24 hrs by twofold microtiter broth dilution method; format: functional; how it was run: as §1
[4] = tested on: Klebsiella pneumoniae; experiment: Antibacterial activity against Klebsiella pneumoniae IFO 13541 after 24 hrs by twofold microtiter broth dilution method; format: functional; how it was run: as §1
[5] = tested on: Bacillus subtilis; experiment: Antibacterial activity against Bacillus subtilis ATCC 6633 after 24 hrs by twofold microtiter broth dilution method; format: functional; how it was run: as §1
[6] = tested on: Staphylococcus aureus; experiment: Antibacterial activity against Staphylococcus aureus ATCC 6538p after 24 hrs by twofold microtiter broth dilution method; format: functional; how it was run: as §1
[7] = tested on: Staphylococcus epidermidis; experiment: Antibacterial activity against Staphylococcus epidermidis ATCC 12228 after 24 hrs by twofold microtiter broth dilution method; format: functional; how it was run: as §1
[8] = tested on: Proteus vulgaris; experiment: Antibacterial activity against Proteus vulgaris ATCC 3851 after 24 hrs by twofold microtiter broth dilution method; format: functional; how it was run: as §1
[9] = Salmonella enterica, ATCC 14028, 24 h

Row | Compound | MIC ([1]; IFO 12708, 24 h) [µg/mL] | MIC [2, 9] [µg/mL] | MIC ([3]; ATCC 25922, 24 h) [µg/mL] | MIC ([4]; IFO 13541, 24 h) [µg/mL] | MIC ([5]; ATCC 6633, 24 h) [µg/mL] | MIC [6] [µg/mL] | MIC ([7]; ATCC 12228, 24 h) [µg/mL] | MIC ([8]; ATCC 3851, 24 h) [µg/mL] | MIC [1] [µg/mL] | MIC ([2]; Salmonella enterica subsp. enterica serovar Typhimurium) [µg/mL] | MIC [3] [µg/mL] | MIC [4] [µg/mL] | MIC [5] [µg/mL] | MIC [7] [µg/mL] | MIC [8] [µg/mL]
1 | CC(C)C1=C2C/C=C(/C=O)[C@@H]3C(=O)[C@@H](O)[C@@H](C)[C@H]3C[C@]2(C)CC1 [PERICONICIN A] | 25 (≈ 79 µM) | 6.25 (≈ 19.8 µM) | 100 (≈ 316 µM) | 3.12 (≈ 9.86 µM) | 3.12 (≈ 9.86 µM) | 12.5 (≈ 39.5 µM) | 12.5 (≈ 39.5 µM) | 6.25 (≈ 19.8 µM) |  |  |  |  |  |  | 
2 | CC(CO)C1=C2C/C=C(/C=O)[C@@H]3C(=O)[C@@H](O)[C@@H](C)[C@H]3C[C@]2(C)CC1 (some centres undefined) [PERICONICIN B] | > 100 | 50 (≈ 150 µM) | > 100 | 25 (≈ 75.2 µM) | 25 (≈ 75.2 µM) | 50 (≈ 150 µM) | 100 (≈ 301 µM) | 50 (≈ 150 µM) |  |  |  |  |  |  | 
3 | GENTAMICIN |  |  |  |  |  | 3.12 |  |  | 6.25 | 3.12 | 1.56 | 12.5 | 3.12 | 3.12 | 6.25
